Reference: ChEMBL document CHEMBL1122064, “Synthesis and biological evaluation of 17-[131I]iodo-9-telluraheptadecanoic acid, a potential imaging agent” (J Med Chem, 1982)

Key:
Rattus norvegicus [1] = assay: Distribution of radioactivity in blood of Fischer 344 female rat after 6 hr of intravenous administration; assay type: ADME, organism-based; settings: in vivo
How it was run: (§1)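 Female Fischer 344 rats (10-12 weeks, 170-200 g) with food and water ad libitum. The 131I-labelled fatty acid was taken up in ethanol, added dropwise to stirred 6% BSA at 40 °C (final ethanol 10%), filtered, and injected into a lateral tail vein under ether. Rats were CO2-anaesthetised and killed; organs were excised, rinsed, blotted, weighed and Ge(Li)-counted. Results are mean (range) % injected dose/g.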

Rattus norvegicus [2] = assay: Distribution of radioactivity in heart of Fischer 344 female rat after 6 hr of intravenous administration; assay type: ADME, organism-based; settings: in vivo; how it was run: as §1
Rattus norvegicus [3] = assay: Distribution of radioactivity in Thyroid of Fischer 344 female rat after 7 days of intravenous administration; assay type: ADME, organism-based; settings: in vivo, 168 h; how it was run: as §1
Rattus norvegicus [4] = assay: Distribution of radioactivity in kidneys of Fischer 344 female rat after 4 days of intravenous administration; assay type: ADME, organism-based, Kidney; settings: in vivo, 96 h; how it was run: as §1
Rattus norvegicus [5] = assay: Distribution of radioactivity in heart of Fischer 344 female rat after 4 day of intravenous administration; assay type: ADME, organism-based; settings: in vivo, 96 h; how it was run: as §1
Rattus norvegicus [6] = assay: Distribution of radioactivity in blood of Fischer 344 female rat after 7 days of intravenous administration; assay type: ADME, organism-based; settings: in vivo, 168 h; how it was run: as §1
Rattus norvegicus [7] = assay: Distribution of radioactivity in lungs of Fischer 344 female rat after 6 hr of intravenous administration; assay type: ADME, organism-based, Lung; settings: in vivo
How it was run: (§2)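 Female Fischer 344 rats, 10-12 weeks old, 170-200 g, fed ad libitum. The 131I-labelled fatty acid was dissolved in absolute ethanol, added dropwise to stirred 6% bovine serum albumin at 40 °C (final ethanol 10%), filtered, and injected into a lateral tail vein under ether anaesthesia. Organs were excised, rinsed, blotted and weighed, then counted by Ge(Li) analyzer as percent injected dose/g.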

Rattus norvegicus [8] = assay: Distribution of radioactivity in liver of Fischer 344 female rat after 60 min of intravenous administration; assay type: ADME, organism-based; settings: in vivo, 1 h
How it was run: (§3)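 Female Fischer 344 rats, 10-12 weeks, 170-200 g, fed ad libitum. The labelled fatty acid was given in 6% bovine serum albumin via a lateral tail vein under ether anaesthesia. Rats were killed by CO2 anaesthesia and cervical fracture; organs were excised, rinsed, blotted, weighed and counted by Ge(Li) analyzer. Results are mean percent injected dose/g with range.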

Rattus norvegicus [9] = assay: Distribution of radioactivity in Thyroid of Fischer 344 female rat after 4 days of intravenous administration; assay type: ADME, organism-based; settings: in vivo, 96 h; how it was run: as §1
Rattus norvegicus [10] = assay: Distribution of radioactivity in brain of Fischer 344 female rat after 30 min of intravenous administration; assay type: ADME, organism-based; settings: in vivo, 0.5 h; how it was run: as §1
Rattus norvegicus [11] = assay: Distribution of radioactivity in heart of Fischer 344 female rat after 2 hr of intravenous administration; assay type: ADME, organism-based; settings: in vivo; how it was run: as §1
Rattus norvegicus [12] = assay: Distribution of radioactivity in brain of Fischer 344 female rat after 2 hr of intravenous administration; assay type: ADME, organism-based; settings: in vivo; how it was run: as §1
Rattus norvegicus [13] = assay: Distribution of radioactivity in kidneys of Fischer 344 female rat after 60 min of intravenous administration; assay type: ADME, organism-based, Kidney; settings: in vivo, 1 h
Rattus norvegicus [14] = assay: Distribution of radioactivity in Thyroid of Fischer 344 female rat after 2 min of intravenous administration; assay type: ADME, organism-based; settings: in vivo; how it was run: as §1
Rattus norvegicus [15] = assay: Distribution of radioactivity in lungs of Fischer 344 female rat after 2 min of intravenous administration; assay type: ADME, organism-based, Lung; settings: in vivo; how it was run: as §2
Rattus norvegicus [16] = assay: Distribution of radioactivity in kidneys of Fischer 344 female rat after 24 hr of intravenous administration; assay type: ADME, organism-based, Kidney; settings: in vivo; how it was run: as §1
Rattus norvegicus [17] = assay: Distribution of radioactivity in kidneys of Fischer 344 female rat after 2 hr of intravenous administration; assay type: ADME, organism-based, Kidney; settings: in vivo; how it was run: as §1
Rattus norvegicus [18] = assay: Distribution of radioactivity in brain of Fischer 344 female rat after 7 days of intravenous administration; assay type: ADME, organism-based; settings: in vivo, 168 h; how it was run: as §1
Rattus norvegicus [19] = assay: Distribution of radioactivity in lungs of Fischer 344 female rat after 30 min of intravenous administration; assay type: ADME, organism-based, Lung; settings: in vivo, 0.5 h; how it was run: as §3
Rattus norvegicus [20] = assay: Distribution of radioactivity in blood of Fischer 344 female rat after 24 hr of intravenous administration; assay type: ADME, organism-based; settings: in vivo; how it was run: as §1
Rattus norvegicus [21] = assay: Distribution of radioactivity in brain of Fischer 344 female rat after 24 hr of intravenous administration; assay type: ADME, organism-based; settings: in vivo; how it was run: as §1
Rattus norvegicus [22] = assay: Distribution of radioactivity in blood of Fischer 344 female rat after 2 min of intravenous administration; assay type: ADME, organism-based; settings: in vivo; how it was run: as §1
Rattus norvegicus [23] = assay: Distribution of radioactivity in heart of Fischer 344 female rat after 10 min of intravenous administration; assay type: ADME, organism-based; settings: in vivo; how it was run: as §1
Rattus norvegicus [24] = assay: Distribution of radioactivity in liver of Fischer 344 female rat after 2 min of intravenous administration; assay type: ADME, organism-based; settings: in vivo; how it was run: as §2
Rattus norvegicus [25] = assay: Distribution of radioactivity in blood of Fischer 344 female rat after 10 min of intravenous administration; assay type: ADME, organism-based; settings: in vivo; how it was run: as §1
Rattus norvegicus [26] = assay: Distribution of radioactivity in heart of Fischer 344 female rat after 7 days of intravenous administration; assay type: ADME, organism-based; settings: in vivo, 168 h; how it was run: as §1
Rattus norvegicus [27] = assay: Distribution of radioactivity in kidneys of Fischer 344 female rat after 30 min of intravenous administration; assay type: ADME, organism-based, Kidney; settings: in vivo, 0.5 h
Rattus norvegicus [28] = assay: Distribution of radioactivity in kidneys of Fischer 344 female rat after 7 days of intravenous administration; assay type: ADME, organism-based, Kidney; settings: in vivo, 168 h; how it was run: as §1
Rattus norvegicus [29] = assay: Distribution of radioactivity in brain of Fischer 344 female rat after 60 min of intravenous administration; assay type: ADME, organism-based; settings: in vivo, 1 h; how it was run: as §1
Rattus norvegicus [30] = assay: Distribution of radioactivity in lungs of Fischer 344 female rat after 2 hr of intravenous administration; assay type: ADME, organism-based, Lung; settings: in vivo; how it was run: as §2
Rattus norvegicus [31] = assay: Distribution of radioactivity in kidneys of Fischer 344 female rat after 2 min of intravenous administration; assay type: ADME, organism-based, Kidney; settings: in vivo; how it was run: as §1

## O=C(O)CCCCCCCC[Te]CCCCCCCC[131I]
Rattus norvegicus [1]
  Distribution of radioactivity: 0.44 dose g-1
Rattus norvegicus [2]
  Distribution of radioactivity: 0.57 dose g-1
Rattus norvegicus [3]
  Distribution of radioactivity: 203 dose g-1
Rattus norvegicus [4]
  Distribution of radioactivity: 0.03 dose g-1
Rattus norvegicus [5]
  Distribution of radioactivity: 0.04 dose g-1
Rattus norvegicus [6]
  Distribution of radioactivity: 0.009 dose g-1
Rattus norvegicus [7]
  Distribution of radioactivity: 0.48 dose g-1
Rattus norvegicus [8]
  Distribution of radioactivity: 1.16 dose g-1
Rattus norvegicus [9]
  Distribution of radioactivity: 226 dose g-1
Rattus norvegicus [10]
  Distribution of radioactivity: 0.06 dose g-1
Rattus norvegicus [11]
  Distribution of radioactivity: 1.33 dose g-1
Rattus norvegicus [12]
  Distribution of radioactivity: 0.04 dose g-1
Rattus norvegicus [13]
  Distribution of radioactivity: 0.68 dose g-1
Rattus norvegicus [14]
  Distribution of radioactivity: 6.27 dose g-1
Rattus norvegicus [15]
  Distribution of radioactivity: 1.4 dose g-1
Rattus norvegicus [16]
  Distribution of radioactivity: 0.08 dose g-1
Rattus norvegicus [17]
  Distribution of radioactivity: 0.54 dose g-1
Rattus norvegicus [18]
  Distribution of radioactivity: < 0.002 dose g-1
Rattus norvegicus [19]
  Distribution of radioactivity: 0.85 dose g-1
Rattus norvegicus [20]
  Distribution of radioactivity: 0.08 dose g-1
Rattus norvegicus [21]
  Distribution of radioactivity: 0.03 dose g-1
Rattus norvegicus [22]
  Distribution of radioactivity: 1.28 dose g-1
Rattus norvegicus [23]
  Distribution of radioactivity: 2.01 dose g-1
Rattus norvegicus [24]
  Distribution of radioactivity: 3.71 dose g-1
Rattus norvegicus [25]
  Distribution of radioactivity: 0.88 dose g-1
Rattus norvegicus [26]
  Distribution of radioactivity: 0.016 dose g-1
Rattus norvegicus [27]
  Distribution of radioactivity: 0.8 dose g-1
Rattus norvegicus [28]
  Distribution of radioactivity: 0.016 dose g-1
Rattus norvegicus [29]
  Distribution of radioactivity: 0.05 dose g-1
Rattus norvegicus [30]
  Distribution of radioactivity: 0.68 dose g-1
Rattus norvegicus [31]
  Distribution of radioactivity: 1.36 dose g-1
